Data on 22 molecules can be found in PubChem BioAssay AID463079 (The Scripps Research Institute Molecular Screening Center, 2010).

Hit rate of the full screen: of about 330,000 compounds, about 2,000 (0.61%) were called active. Only a selection was taken, and actives are over-represented in it overall. Unmarked numbers belong to inactive results.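 The calls were made as follows: active = inhibition above that plate's mean sample inhibition plus 3 SD (cut at about 26% in these data); inactive = the rest.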

The assay in a line: ATP-evoked calcium signal inhibitors, parental CHO, primary screen, counter-screen for OX1R antagonist project, cell-based, fluorescence, Fluo-8 calcium dye (AID 463079).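 Also: 0% = ATP-challenged DMSO wells and 100% = DMSO wells without ATP.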 As to conditions: parental CHO-K1, ATP-induced calcium, Fluo-8 fluorescence; at 5.6 µM; stronger effect = higher value. The method, boiled down: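 Assay system: parental CHO cells; Read-out basis: percent inhibition of ATP-evoked calcium rise, normalized to controls; Benchmarks: ATP and no-ATP DMSO wells; Compound dosing: single nominal dose of 5.6 µM per compound; Signal: Fluo-8 calcium dye fluorescence; Also added: ATP as calcium-mobilizing challenge; Repeats: singlicate.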
For orientation: inhibition means the relative decrease from the control value, in per cent. Turning to `NS(=O)(=O)c1ccc(CCNC(=O)c2ccc(Cl)cc2[N+](=O)[O-])cc1`, the inhibition is -1.67%. For `Cc1cccc(-n2c(Cc3cc(=O)[nH]c(=O)[nH]3)nnc2SCC(=O)Nc2cccc(C(F)(F)F)c2)c1` the value was -7.28%.

Consider `Oc1cc(O)c2c(c1)OC(c1ccc(O)c(O)c1)C(O)C2` (configuration not stated), for which the inhibition was -0.43%.

As to `O=C(COC(=O)[C@H](Cc1ccccc1)NC(=O)c1cccs1)Nc1cc(F)ccc1F`, the inhibition is -7.13%. The same measure for `CC1CCN(c2ccc(-c3ccc(NC(=O)c4ccco4)cc3)nn2)CC1`: 45% (active); for `Cc1nnc(C)c2c(C)n(N)c(C)c12`: 4.12%. The same measure for `CCC1(c2ccccc2)NC(=O)N(CC(=O)Nc2ccccc2C(=O)NC2CCCC2)C1=O` (configuration not stated): -8.29%; for `COC(=O)CNS(=O)(=O)c1ccc(OC)cc1`: 4.49%; for `CC(C)CNC(=O)c1cc(-c2ccc(Br)cc2)on1`: -10.3%. The same measure for `CCCOC(=O)c1[nH]c2c(c1C)C(=O)CC(c1cc(OC)c(OC)c(OC)c1)C2` (configuration not stated): 33.7% (active); for `CCOc1ccccc1OCC(=O)Nc1ccccc1C(=O)NC1CC1`: 14.9%; for `Cc1ccc(SC(=O)COc2ccc(C)c(C)c2)cc1`: 11.9%. Take `CCOC1CCCCC1NS(=O)(=O)c1ccc(Cl)cc1` (configuration not stated): the inhibition is -18.7%. With `COc1ccc(NS(=O)(=O)c2ccc(NC(=S)NC(=O)CC(C)C)cc2)cc1`, the inhibition was 44.3% (active). For `CCOC(=O)C1=CN(Cc2ccc(Br)cc2)S(=O)(=O)N(C)C1C` (configuration not stated) the value was -13.1%; for `Cc1ccc(C(=O)OC2CCCN(C)C2)cc1` (configuration not stated), -15%. On to `COc1cc(C(=O)N2C(=O)c3cccc(N)c3C2=O)cc(OC)c1OC`, for which the inhibition was -9.7%. For the molecule `O=[N+]([O-])/C=C/c1ccc2c(ccn2Cc2ccccc2)c1`, the inhibition was 42% (active). For `CCCc1ccc(-c2csc(NC(=O)Cc3cccs3)n2)cc1` the value was -13.1%; for `COc1ccc(CCNC(=O)COc2ccc3c(c2)OCO3)cc1`, -4.78%; for `COc1cccc(OC)c1C(=O)N1CCN(Cc2cccnc2)CC1`, 2.69%. The same measure for `COc1cc(NC(=O)CSc2nnc3ccc(-c4ccncc4)nn23)cc(OC)c1`: -9.28%.
